Series [1] has as its system RAW264.7. Description: Antiinflammatory activity in mouse RAW264.7 cells assessed as inhibition of LPS-induced NO production at 10 uM administered 1 hr before LPS challenge measured after 24 hrs by Griess method. Format: functional, cell-based. A general note: Nitrite, measured by Griess reagent, commonly stands in for NO production.
Series [2] relates to Mus musculus. The series can be described thus: Antiinflammatory activity in carrageenan-stimulated ICR mouse assessed as vascular localization of inflammatory cells at 8 mg/kg, ip measured after 5 hrs. It is filed as functional, organism-based. Also noted: dose 8 mg/kg. In outline:
(§1)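 Male ICR mice were dosed 30 min before intraplantar carrageenan, and paw biopsies were taken 5 h later. Tissue was fixed in Dietric solution for 1 week at room temperature, dehydrated in graded ethanol and paraffin-embedded. 7-thickness sections were stained with hematoxylin–eosin or Van Gieson and examined by light microscopy.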

The test system of series [3] is Mus musculus. The series can be described thus: Antiinflammatory activity in ICR mouse assessed as decrease in carrageenan-induced serum TNFalpha level at 8 mg/kg, ip. It is filed as functional, organism-based. The arrangement: dose 8 mg/kg. In outline:
(§2)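 Male ICR mice (18–25 g, n = 6 per group). Carrageenan was injected intraplantar into the paw, with drug given 30 min beforehand. Serum was collected at the 5th hr. Nitrite was measured colorimetrically by Griess reaction, and TNF-α by commercial ELISA. Data are mean ± SEM.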

For series [4], the system named is RAW264.7. Description: Antiinflammatory activity in mouse RAW264.7 cells assessed as inhibition of LPS-induced PGE2 production administered 1 hr before LPS challenge measured after 24 hrs by ELISA. In general terms: An ELISA detects its analyte on a solid surface through an enzyme-linked reagent.
Series [5] concerns Mus musculus. The series can be described thus: Antiinflammatory activity in ICR mouse assessed as decrease in carrageenan-induced serum NO level at 8 mg/kg, ip measured after 5 hrs. It is filed as functional, organism-based. Also noted: dose 8 mg/kg. In outline: as §2
Series [6] concerns Mus musculus. The series can be described thus: Antioxidant activity in carrageenan-stimulated ICR mouse assessed as increase in SOD activity at 2 mg/kg, ip measured after 5 hrs. Format: functional. The conditions noted are these: route intraperitoneal. In outline:
(§3)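 Male ICR mice (n = 6 per group) received the drug 30 min before intraplantar carrageenan, and paw tissue was taken at the 5th hr. Total SOD was measured by inhibition of cytochrome c reduction, CAT by Aebi's method, and cytosolic GPx by Paglia–Valentine. Activities are in U/mg protein, given as mean ± SEM.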

Series [7] concerns Mus musculus. Description: Antiinflammatory activity in carrageenan-stimulated ICR mouse assessed as reduction in COX2 immunoreactive cells at 8 mg/kg, ip measured after 5 hrs. Also noted: dose 8 mg/kg. It is filed as functional, organism-based.
For series [8], the system named is Mus musculus. The series can be described thus: Antiinflammatory activity in carrageenan-stimulated ICR mouse assessed as effect on connective tissue damage at 8 mg/kg, ip measured after 5 hrs. The arrangement: dose 8 mg/kg. Format: functional, organism-based. In outline:
as §1

In series [9] the test system is Mus musculus. Description: Antioxidant activity in carrageenan-stimulated ICR mouse assessed as increase in CAT activity at 4 mg/kg, ip measured after 5 hrs. Format: functional. The conditions noted are these: route intraperitoneal. In outline:
as §3

Series [10] relates to RAW264.7. The series can be described thus: Down regulation of iNOS protein expression in LPS-stimulated mouse RAW264.7 cells at 20 uM after 24 hrs by Western blot analysis. Format: functional. In outline: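 RAW 264.7 cells were pretreated with test agent for 1 h, then stimulated with 100 ng/mL LPS for 24 h. Lysates were made in RIPA buffer and 30 µg protein resolved by SDS-PAGE, blotted to PVDF and blocked with 1% BSA. Primary antibody ran overnight at 4 °C, HRP secondary 1 h at 37 °C. Detection was by ECL, with band intensity expressed relative to control.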
In general terms: A western blot detects proteins with antibodies after separation by electrophoresis.

The test system of series [11] is Mus musculus. Description: Antiinflammatory activity in carrageenan-stimulated ICR mouse assessed as decrease in number of inflammatory cells at 8 mg/kg, ip measured after 5 hrs. It is filed as functional, organism-based. Also noted: dose 8 mg/kg. In outline:
as §1

Series [12] has as its system RAW264.7. The series can be described thus: Cytotoxicity against mouse RAW264.7 cells after 24 hrs by MTT assay. Format: cell-based. The note with it: raw264.7, 24 h. In outline: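 RAW 264.7 cells (2 × 10⁵, DMEM + 10% FBS, grown 1 day to near confluence) exposed to test agent with 100 ng/mL LPS for 24 h. After two DPBS washes, 0.5 mg/mL MTT was added for 2 h at 37 °C. Formazan was dissolved in DMSO for 30 min and absorbance read at 570 nm.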

The subject of series [13] is RAW264.7. Description: Antiinflammatory activity in mouse RAW264.7 cells assessed as inhibition of LPS-induced NO production at 5 uM administered 1 hr before LPS challenge measured after 24 hrs by Griess method. Format: functional, cell-based.
The test system of series [14] is RAW264.7. Description: Antiinflammatory activity in mouse RAW264.7 cells assessed as inhibition of LPS-induced TNFalpha production administered 1 hr before LPS challenge measured after 24 hrs by ELISA.
In series [15] the test system is Mus musculus. Description: Antiinflammatory activity in carrageenan-stimulated ICR mouse assessed as effect on shape of collagen fiber at 8 mg/kg, ip measured after 5 hrs. Also noted: dose 8 mg/kg. It is filed as functional, organism-based. In outline:
as §1

In series [16] the test system is Mus musculus. The series can be described thus: Antiinflammatory activity in ICR mouse assessed as decrease in carrageenan-induced MDA level at 8 mg/kg, ip measured after 5 hrs. Format: functional, organism-based. The arrangement: dose 8 mg/kg. In outline:
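Male ICR mice (n = 6 per group) were dosed 30 min before intraplantar carrageenan. MDA in the edematous paw tissue was determined at the 5th hr after carrageenan.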

Series [17] relates to RAW264.7. Description: Antiinflammatory activity in mouse RAW264.7 cells assessed as inhibition of LPS-induced TNFalpha production at 5 uM administered 1 hr before LPS challenge measured after 24 hrs by ELISA.
Series [18] relates to Mus musculus. Description: Antioxidant activity in carrageenan-stimulated ICR mouse assessed as increase in CAT activity at 8 mg/kg, ip measured after 5 hrs. Format: functional. The conditions noted are these: route intraperitoneal. In outline:
as §3

The test system of series [19] is Mus musculus. Description: Antiinflammatory activity in ICR mouse assessed as decrease in carrageenan-induced serum TNFalpha level at 8 mg/kg, ip measured after 5 hrs. Format: functional, organism-based. The arrangement: dose 8 mg/kg. In outline:
as §2

The test system of series [20] is RAW264.7. Description: Inhibition of JNK phosphorylation in LPS-stimulated mouse RAW264.7 cells at 5 to 20 uM after 30 mins by Western blot analysis. Format: cell-based. In outline:
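RAW 264.7 cells were pretreated with test agent, then stimulated with LPS for 30 min. Phospho-ERK, phospho-JNK and phospho-p38 were assessed by Western blot: RIPA lysates, 30 µg protein, SDS-PAGE, PVDF, primary antibody overnight at 4 °C, HRP secondary and ECL detection.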

For series [21], the system named is Mus musculus. The series can be described thus: Antioxidant activity in carrageenan-stimulated ICR mouse assessed as increase in GPx activity at 2 mg/kg, ip measured after 5 hrs. It is filed as functional. The conditions noted are these: route intraperitoneal. In outline:
as §3

Series [22] has as its system Mus musculus. Description: Antioxidant activity in carrageenan-stimulated ICR mouse assessed as increase in CAT activity at 2 mg/kg, ip measured after 5 hrs. Format: functional. The conditions noted are these: route intraperitoneal. In outline: as §3

The text below walks through data of ChEMBL document CHEMBL1938286, “A concise synthesis of viscolin, and its anti-inflammatory effects through the suppression of iNOS, COX-2, ERK phosphorylation and proinflammatory cytokines expressions” (Eur J Med Chem, 2012).

Activity calls are given as the source filed them. The calls are words filed in the database; no cut-off is given here.

In general, IC50 refers to the concentration needed to halve the response being measured.

For the compound `COc1cc(CCCc2c(OC)cc(O)c(OC)c2OC)ccc1O` [VISCOLIN], the result in the series with RAW264.7 [1], in the series on Mus musculus [2], with Mus musculus [3], in the series on Mus musculus [5], with Mus musculus [7] and with Mus musculus [8] was Active. Moreover, the result with Mus musculus [11], in the series with RAW264.7 [13], with Mus musculus [15], with Mus musculus [16], in the series with RAW264.7 [17] and in the series with Mus musculus [19] was Active. Also, the figures for the IC50 in the series on RAW264.7 [4] and in the series on RAW264.7 [14] were 14.4 µM and 17.3 µM, respectively. The Activity in the series with Mus musculus [6] was 2.45 U/mg; in the series with Mus musculus [9] it was 4.28 U/mg; with RAW264.7 [10] it was 83.8%; in the series with RAW264.7 [12], “Non-toxic”; in the series on RAW264.7 [14], “Dose-dependent effect”; with Mus musculus [18], 4.98 U/mg. The figures for the Activity with Mus musculus [21] and in the series on Mus musculus [22] were 8.64 U/mg and 3.92 U/mg, respectively. Also, the inhibition entry in the series with RAW264.7 [20] is “inactive”.
